Results gathered from unrelated publications.
Protocols differ between the studies behind these lines.
IGF1R: Insulin-like growth factor 1 receptor (IGF1R, Homo sapiens, UniProt P08069)
IGF1R phosphorylated: Insulin-like growth factor 1 receptor, phosphorylated (IGF1R, Homo sapiens, UniProt P08069)

CS(=O)(=O)Nc1cccc(-c2csc(NC(=O)CSc3nc4nccnc4c(=O)n3CCc3ccccc3)n2)c1
inhibition (IGF1R; enzyme activity, inhibitor; 10 µM): 5%

Cc1nccc(COC(=O)N2C[C@@H]3[C@@H](CNC(=O)c4ccc5[nH]nnc5c4)[C@@H]3C2)n1
remaining binding (IGF1R; cell-free assay, competition with immobilised ligand; 1 µM): 93%

O=C1NC(=O)c2cc(Nc3ccc(F)cc3)c(Nc3ccc(F)cc3)cc21
remaining signal (IGF1R; cell-free assay; 0.5 µM): 102%

CN1CC(Oc2cnc(C#N)cc2-c2ccn3nc(NC(=O)C4CC4)cc3c2)C1
inhibition (IGF1R phosphorylated; enzyme activity, inhibitor; 1 µM): -13%

Cc1ccc(NC(=O)c2ccc(C)c(C(F)(F)F)c2)cc1C#Cc1nn(C2CCC(O)CC2)c2ncnc(N)c12 (stereo not drawn)
remaining signal (IGF1R; cell-free assay; 10 µM): 66%

CNCc1ccc(-c2cc(-c3nc(-c4ccc(S(=O)(=O)C(C)C)cc4)cnc3N)on2)cc1
inhibition (IGF1R; enzyme activity, inhibitor; 2 µM): 2%

COc1cc2ncnc(Nc3ccc(Oc4ccccc4)c(C)c3C)c2cc1OC
inhibition (IGF1R; enzyme activity, inhibitor; 1 µM): 2%

CNC(=O)c1ccc(Nc2ncc(C(F)(F)F)c(NCc3nccnc3N(C)S(C)(=O)=O)n2)cc1
remaining binding (IGF1R; cell-free assay, competition with immobilised ligand; 0.1 µM): 84%

CC/C(=N\NC(=O)NCc1cccc(O)c1)c1ccc(O)c(C)c1O
inhibition (IGF1R; enzyme activity, inhibitor; 0.1 µM): 3%

Cc1cc(NC(=O)c2cccc3cc(-c4cccc5[nH]nc(N)c45)ccc23)ccc1F
activity vs control (IGF1R; enzyme activity, inhibitor; 0.1 µM): 143%

CCN(CC)CCNC(=O)c1c(C)[nH]c(/C=C2\C(=O)Nc3ccc(F)cc32)c1C
inhibition (IGF1R; enzyme activity, inhibitor; 10 µM): 81%

CS(=O)(=O)N1CCCC(NC(=O)[C@H](CCC2CCCCC2)NC(=O)c2ccc(CNc3ncnc4c3nnn4-c3ccccc3)cc2)C1 (stereo partly drawn)
remaining binding (IGF1R; cell-free assay, competition with immobilised ligand; 0.1 µM): 100%

COc1cc(Nc2c(C#N)cnc3cc(OCCCN4CCN(C)CC4)c(OC)cc23)c(Cl)cc1Cl
remaining signal (IGF1R; cell-free assay; 0.5 µM): 91.5%

Nc1ncnc2occ(-c3ccc(NC(=O)Nc4cc(C(F)(F)F)ccc4F)cc3)c12
remaining signal (IGF1R; cell-free assay; 20 µM): 13%

CN(C)C(=O)Cn1cc(-c2nc(C3(c4ccc(-c5cnc(N)nc5)cc4)CC3)no2)cn1
remaining binding (IGF1R; cell-free assay, competition with immobilised ligand; 1 µM): 85%

N#CCCc1ccc2c(c1)-c1[nH]c3ccc([N+](=O)[O-])cc3c1CC(=O)N2
remaining signal (IGF1R; cell-free assay; 0.5 µM): 92.2%

Cc1cc(-n2nc(Cc3cc(F)cc(C(F)(F)F)c3)nc2C)ccc1C(N)=O
remaining binding (IGF1R; cell-free assay, competition with immobilised ligand; 1 µM): 98%

C=CC(=O)Nc1cc(Nc2nccc(Nc3cc(Cl)c(F)cc3C(C)(C)O)n2)c(OC)cc1N1CC[C@@H](N(C)C)C1
inhibition (IGF1R; enzyme activity, inhibitor; 1 µM): 35%

COc1cc2nccc(Oc3ccc(NC(=O)c4c5n(n(-c6ccc(F)cc6)c4=O)CCCC5)cc3)c2cc1OC
inhibition (IGF1R; enzyme activity, inhibitor; 0.1 µM): 16%

Cc1ccc(C(=O)NCc2ccsc2)cc1C#Cc1cn(C(C)C)c2ncnc(N)c12
activity vs control (IGF1R phosphorylated; enzyme activity, inhibitor; 1 µM): 136%

Cc1c(NC(=O)c2cc(C(N)=O)nc3cc(F)ccc23)c(C(F)(F)F)nn1Cc1ccc(C#N)cc1
remaining binding (IGF1R; cell-free assay, competition with immobilised ligand; 1 µM): 100%
